Assay outcomes: PubChem BioAssay, several laboratories
UBC13 inh: human UBC13 polyubiquitination inhibition. UBC13 polyubiquitin chain formation, TR-FRET. AID 485273. P61088. inhibition, % at 20 µM. 0.47% of 330,000 active; in the data active = inhibition above about 45%, passing the limit was not always enough
Apaf-1 inh: inhibitors of human Apaf-1 apoptosome; 0.71% of 330,000 active; inhibition, % at 20 µM; O14727; AID 489030; reconstituted apoptosome caspase-3 activity, DEVD-Rh110 fluorescence; active = inhibition of at least 40% at 20 µM;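 note: plate controls were DMSO wells for no effect and DEVD-CHO caspase inhibitor wells for full effect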
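Material: reconstituted apoptosome with Apaf-1, cytochrome c, caspase-9, procaspase-3, dATP. Technique: Rh110 fluorescence intensity. Buffer or medium: pH 7.5 Hepes buffer with CHAPS, BSA, DTT. Times: 30 min plus 50 min, RT.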
ANO1 activ: activators or potentiators of mouse TMEM16A chloride channel; HEK293 TMEM16A/YFP-H148Q/I152L, iodide quench fluorescence; active compounds read low; B-score at 10 µM; 0.3% of 340,000 active; AID 623877; Q8BHY3;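 active = fluorescence-ratio B-score plate-corrected deviation score at least 3 library SD below zero, with starting fluorescence score within 5 deviations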;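 note: channel opened by trigger with iodide after compound preincubation; score built on the fluorescence ratio of max minus min over baseline; more negative score means more quench and so TMEM16A activation or potentiation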
ANO1 block: blocks the mouse calcium-activated chloride channel TMEM16A | Q8BHY3 | HEK293 TMEM16A/YFP iodide influx fluorescence, ionomycin | normalized B-score (activity score, 25-100; higher = stronger inhibition) at 10 µM | 1.2% of 310,000 active;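 active = ratio plate-corrected score three or more library SD toward inhibition, starting fluorescence score within five deviations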;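 note: score derived from kinetic fluorescence span divided by baseline fluorescence per well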
FID counter: fluorescent intercalator displacement, NS3 helicase counter-screen | DNA fluorescent intercalator displacement, fluorescence | inhibition, % at 7.9 µM | 0.17% of 290,000 active | AID 1845; in the data active = inhibition above about 37%;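 note: 0% = vehicle and 100% = reference compound; higher means more ethidium bromide displaced from hairpin DNA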
TMEM16A reconf: re-confirmation of mouse TMEM16A chloride channel inhibitors | shares compounds with ANO1 block | HEK293 TMEM16A/YFP-H148Q, iodide quench fluorescence; ionomycin added to raise cell calcium | inhibition, % at 10 µM | 39% of 2,300 active | AID 652189;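 active = mean duplicate percent inhibition, scaled so buffer wells are 0 and the reference blocker 100, over three buffer SD above buffer mean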
TMEM16A Ca cntr: alters calcium mobilization in TMEM16A HEK293 cells, counter-screen | shares compounds with ANO1 block | TMEM16A/YFP HEK293, Fluo4 calcium mobilization | calcium response (% of ionomycin), % at 10 µM | 2% of 2,300 active | AID 652231;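 active = duplicate-averaged calcium signal over 20% of the ionomycin maximum, relative to buffer baseline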;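 note: each well's signal is peak minus trough fluorescence divided by its pre-addition baseline; 0% = buffer wells and 100% = ionomycin wells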
Parental YFP cnt: counter-screen for TMEM16A inhibitors: effect in parental YFP-HEK293 cells; iodide YFP quench, ionomycin; 2,300 tested, under 10 active; YFP ratio F(max-min)/F0 at 10 µM; shares compounds with ANO1 block;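 active = yellow fluorescent protein signal ratio exceeding the buffer control mean by over 5 SD of those controls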;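 note: ratio is mean of duplicate wells from kinetic YFP trace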
ClC-1 inh: rat ClC-1 inhibition, TMEM16A specificity screen; shares compounds with ANO1 block; 2,300 tested, under 10 active; CHO ClC-1-YFP, iodide influx fluorescence quench; iodide control reads 0, buffer control 100; ratio percent, % at 10 µM; AID 652236;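 active = duplicate-mean ratio percent above the mean of iodide-only control wells, which defines zero, plus 5 of their SD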;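 note: higher percent means stronger block of ClC-1 iodide influx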
Target sequence (P35524 whole entry, looked up): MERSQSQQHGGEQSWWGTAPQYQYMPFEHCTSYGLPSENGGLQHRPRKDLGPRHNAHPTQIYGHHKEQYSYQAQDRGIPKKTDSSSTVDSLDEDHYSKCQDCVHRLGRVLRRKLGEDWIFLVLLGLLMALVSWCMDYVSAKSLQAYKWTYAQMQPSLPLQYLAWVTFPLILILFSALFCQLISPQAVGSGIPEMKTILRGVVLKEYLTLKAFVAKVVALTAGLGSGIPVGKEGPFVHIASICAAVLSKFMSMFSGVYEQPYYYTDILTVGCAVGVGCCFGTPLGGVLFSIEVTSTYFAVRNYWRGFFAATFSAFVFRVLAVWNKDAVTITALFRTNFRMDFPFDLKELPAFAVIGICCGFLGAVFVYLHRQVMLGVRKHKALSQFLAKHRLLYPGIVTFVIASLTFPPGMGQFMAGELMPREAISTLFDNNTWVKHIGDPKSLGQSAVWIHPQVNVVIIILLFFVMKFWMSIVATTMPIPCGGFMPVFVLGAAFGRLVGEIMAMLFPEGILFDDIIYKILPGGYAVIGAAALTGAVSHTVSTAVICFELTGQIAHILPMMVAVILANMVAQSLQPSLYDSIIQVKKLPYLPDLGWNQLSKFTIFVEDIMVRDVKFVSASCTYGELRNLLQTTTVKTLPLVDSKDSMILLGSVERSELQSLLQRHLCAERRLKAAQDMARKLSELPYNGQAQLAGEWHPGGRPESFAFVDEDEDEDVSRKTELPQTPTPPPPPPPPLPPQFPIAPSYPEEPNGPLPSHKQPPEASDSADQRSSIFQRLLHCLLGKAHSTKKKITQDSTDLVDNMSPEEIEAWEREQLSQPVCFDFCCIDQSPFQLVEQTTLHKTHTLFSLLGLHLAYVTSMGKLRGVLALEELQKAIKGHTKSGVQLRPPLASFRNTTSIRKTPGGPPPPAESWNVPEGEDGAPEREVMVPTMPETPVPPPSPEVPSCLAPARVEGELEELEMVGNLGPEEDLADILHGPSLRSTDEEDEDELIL
* marks the source's active call; other numbers are inactive results; i = inactive; nt = no result given. A selection: hits, their analogues and other compounds. The true share with any hit is near 2.4%.

SMILES	UBC13 inh	Apaf-1 inh	ANO1 activ	ANO1 block	FID counter	TMEM16A reconf	TMEM16A Ca cntr	Parental YFP cnt	ClC-1 inh
Cc1ccc(C2CC2C(=O)NNC(=S)Nc2cccc(Cl)c2)cc1 (stereo not drawn)	-30	3	i	25*	-17	23%*	i	-1	-13
CC(NC(=O)c1cc(F)c(F)cc1Cl)C1CC2CCC1C2 (stereo not drawn)	2	6	i	i	-15	nt	nt	nt	nt
CCOc1ccc(CN(C)c2ccc(S(=O)(=O)N3CCN(C)CC3)cc2[N+](=O)[O-])cc1OC	3	20	i	nt	nt	nt	nt	nt	nt
COc1ccc2nc(C)cc(N3CC(C)OC(C)C3)c2c1 (stereo not drawn)	5	-11	i	25*	10	i	i	-0.86	-12
Cc1cc(NCCCn2ccnc2)n2ncc(-c3ccc(Cl)cc3)c2n1	19	7	i	i	17	nt	nt	nt	nt
COc1ccc(CN(C)CC(=O)N2CCc3ccccc3C2)cc1	6	5	i	i	0	nt	nt	nt	nt
Cc1ccc(S(=O)(=O)Nc2ccc(Cl)cc2C(=O)c2ccccc2)cc1	-23	24	i	25*	-5	i	i	-0.86	-6
COc1ccc(Cl)cc1S(=O)(=O)N1CCC(C(=O)NCCc2ccccc2)CC1	4	-5	i	i	-35	nt	nt	nt	nt
Cc1ccc(NC(=O)c2ccc3nc(N4CCOCC4)sc3c2)c(Cl)c1	-10	13	i	i	-25	nt	nt	nt	nt
O=C(NCCCCNC(=O)c1cccs1)c1cccs1	-4	5	i	i	-6	nt	nt	nt	nt
O=C(CCc1nc(-c2ccccc2)no1)NCc1ccccc1CN1CCOCC1	-6	10	i	nt	nt	nt	nt	nt	nt
O=C(O)c1ccccc1C(=O)c1cccc2ccccc12	-3	1	i	i	-1	nt	nt	nt	nt
Cc1ccc(N(C)S(=O)(=O)c2ccc(-c3cc(C)no3)s2)cc1	3	17	i	25*	-21	33%*	i	-0.98	-12
CC1CCCN(C(=O)COC(=O)c2ccc3[nH]c4c(c3c2)CCCC4)C1 (stereo not drawn)	-1	26	i	i	nt	nt	nt	nt	nt
COc1ccc(-c2noc(CCC(=O)N3CCN(c4ccc(C(F)(F)F)cc4)CC3)n2)cc1	nt	17	nt	nt	nt	nt	nt	nt	nt
CCOC(=O)C(=NC1CCS(=O)(=O)C1)NNc1ccccc1Cl (stereo not drawn)	42	-17	i	i	-3	nt	nt	nt	nt
CN(C(=O)OC(C)(C)C)c1ccc(-c2nc3ccccc3s2)cc1	24	25	i	25*	nt	24%*	i	-1.4	-8
CC(C)n1cnnc1SCC(=O)NC(=O)c1ccccc1	-1	2	i	i	nt	nt	nt	nt	nt
NS(=O)(=O)c1ccc(CNC(=O)CCSCCC(=O)NCc2ccc(S(N)(=O)=O)cc2)cc1	4	-9	i	i	-4	nt	nt	nt	nt
Cc1ccc(-c2nc(CS(=O)(=O)CC(=O)N3CCc4ccccc4C3)c(C)o2)cc1	-1	14	i	25*	-31	26%*	i	-0.9	-10
COc1ccccc1NC(=O)CCN1C(=O)c2ccccc2S1(=O)=O	-1	8	i	i	-5	nt	nt	nt	nt
CCc1c(C)nc2nc(SCc3ccccc3Cl)[nH]n2c1=O	-16	1	i	100*	-4	26%*	34%*	-1	-29
O=C(Nc1ccc(C(=O)NCC2CCN(Cc3ccccc3F)CC2)cc1)C1=CSCCO1	25	-4	i	i	7	nt	nt	nt	nt
C=CC[n+]1c(-c2ccc(C)cc2)csc1Nc1ccc(NC(C)=O)cc1	nt	nt	i	nt	-5	nt	nt	nt	nt
CCC(=O)NNC(=O)CCC(=O)Nc1cccc(Cl)c1C	4	1	i	i	-5	nt	nt	nt	nt
SMILES	UBC13 inh	Apaf-1 inh	ANO1 activ	ANO1 block	FID counter	TMEM16A reconf	TMEM16A Ca cntr	Parental YFP cnt	ClC-1 inh
O=C(Oc1ccc(Cl)c2ccccc12)N1CCCCC1	1	14	i	25*	-10	i	i	-0.88	-12
CCN(CC)CCNC(=S)Nc1ccc2nc(N3CCOCC3)cc(C)c2c1	0	6	i	i	15	nt	nt	nt	nt
COc1ccc(C(=O)c2c3ccccc3[n+]([O-])n2CCCN)cc1	-12	8	i	i	nt	nt	nt	nt	nt
O=C(c1ccncc1)c1ccc(N2CCN(C3CC(=O)N(Cc4ccccc4)C3=O)CC2)cc1 (stereo not drawn)	3	10	i	100*	-42	25%*	i	-0.89	-6
O=C(c1cc2ccccc2oc1=O)N1CCN(CCc2ccccc2)CC1	8	-15	i	25*	-12	i	i	-1.1	-15
O=[N+]([O-])c1ccc(S(=O)(=O)NCC(c2ccco2)N2CCc3ccccc3C2)cc1 (stereo not drawn)	-4	23	i	i	nt	nt	nt	nt	nt
CCOc1ccc(S(=O)(=O)Nc2cc(Cl)ccc2O)cc1	-5	9	i	100*	-2	36%*	i	-0.9	-19
Cc1c(C(=O)OC(C)C)sc(NC(=O)C2CCCO2)c1C(=O)OC(C)C (stereo not drawn)	0	6	i	i	-12	nt	nt	nt	nt
N#CC1=C(N)N2C(=C(C#N)C1c1ccc(Br)cc1)Nc1ccccc12 (stereo not drawn)	8	20	nt	25*	3	16%*	i	-1.1	-16
CN(C)c1ccc(N=Nc2ccccc2C(=O)OCC(=O)NCC2CCCCC2)cc1	-170	23	i	100*	-13	i	i	-0.86	-12
O=C(Nc1nc(-c2cccs2)c(C(=O)C(F)(F)F)s1)c1ccco1	-13	7	i	i	-3	nt	nt	nt	nt
CCCC(=O)c1ccc(N2CCN(C(=O)c3ccccc3Br)CC2)c(F)c1	9	20	i	100*	-8	20%*	i	-0.88	-4
COc1ccc(N2CCn3c2nc2c3c(=O)n(CCCc3ccccc3)c(=O)n2C)c(OC)c1	-13	31	i	100*	-7	22%*	i	-1.2	-14
O=C(COC(=O)c1ccc(F)c([N+](=O)[O-])c1)NC(=O)NCc1ccccc1	-11	16	i	nt	nt	nt	nt	nt	nt
N#Cc1c(NC(=O)CSc2nnnn2C2CCCCC2)sc2c1CCCC2	3	7	i	25*	1	i	i	-1.1	-8
O=C(c1ccc2ccccc2c1)C1CCCN(S(=O)(=O)c2cccnc2)C1 (stereo not drawn)	2	3	i	100*	-13	18%*	i	-0.89	-16
